Test results taken from ChEMBL document CHEMBL4321835, “Could Dissecting the Molecular Framework of β-Lactam Integrin Ligands Enhance Selectivity?” (J Med Chem, 2019).
The source made the active and inactive calls. The calls are words filed in the database; no cut-off is given here.

Key:
Integrin alpha-4/beta-1 [1] = molecular target: T1, Integrin alpha-4/beta-1 (Homo sapiens, UniProt P05556+P13612); experiment: Activity at alpha4beta1 integrin receptor in human Jurkat E6.1 cells assessed as effect on VCAM1-induced cell adhesion pre-incubated for 30 mins; type: cell-based
Outline: (§1)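 Integrin-mediated adhesion. αvβ3: SK-MEL-24 cells adhering to FN. α5β1: K562 cells adhering to FN. α4β1: Jurkat E6.1 cells adhering to VCAM-1. Values are mean ± SD, n=3.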

Integrin alpha-V/beta-3 [2] = molecular target: T2, Integrin alpha-V/beta-3 (Homo sapiens, UniProt P05106+P06756); experiment: Activity at alphaVbeta3 integrin receptor in human SK-MEL-24 cells assessed as effect on fibronectin-induced cell adhesion pre-incubated for 30 mins; type: cell-based; outline: as §1
Integrin alpha-V/beta-3 [3] = molecular target: T2, Integrin alpha-V/beta-3; experiment: Agonist activity at alphaVbeta3 integrin receptor in human SK-MEL-24 cells assessed as increase in cell adhesion to wells coated with compound by passive absorption in absence of fibronectin; type: cell-based
Outline: (§2)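 Compounds were coated onto wells by passive absorption, with no FN present. Adhesion of SK-MEL-24 or Saos-2 cells was compared with BSA-coated wells. Mean ± SEM from three independent experiments run in quadruplicate; Newman-Keuls test after ANOVA.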

[4] = molecular target: Mitogen-activated protein kinase; ERK1/ERK2 (Homo sapiens) (UniProt P27361+P28482); experiment: Activation of ERK1/2 phosphorylation in HEK293 cells at 1 nM to 100 nM incubated for 1 hr by Western blot analysis; type: cell-based
Outline: (§3)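 HEK293 cells were transfected with plasmids coding αv and β3 subunits; untransfected HEK293 served as negative control and FN as positive control. ERK1/2 phosphorylation was quantified by band densitometry against vehicle. Mean ± SEM, n=5; Newman-Keuls test after ANOVA.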

Integrin alpha-4/beta-1 [5] = molecular target: T1, Integrin alpha-4/beta-1; experiment: Binding affinity to alpha4beta1 integrin receptor (unknown origin) incubated for 1 hr by scintillation proximity binding assay; type: protein-complex assay
Outline: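 Scintillation proximity binding assay for α4β1, giving IC50. Mean ± SEM, n=3.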

Integrin alpha-V/beta-3 [6] = molecular target: T2, Integrin alpha-V/beta-3; experiment: Agonist activity at alphaVbeta3 integrin receptor in human Saos-2 cells assessed as increase in fibronectin-induced cell adhesion pre-incubated for 30 mins; type: cell-based
Integrin alpha-V/beta-3 [7] = molecular target: T2, Integrin alpha-V/beta-3; experiment: Agonist activity at alphaVbeta3 integrin receptor (unknown origin) expressed in HEK293 cells assessed as induction of ERK1/2 phosphorylation at 1 nM to 100 nM incubated for 1 hr by Western blot analysis; type: cell-based; outline: as §3
Integrin alpha-5/beta-1 [8] = molecular target: T3, Integrin alpha-5/beta-1 (Homo sapiens, UniProt P05556+P08648); experiment: Binding affinity to alpha5beta1 integrin receptor (unknown origin) incubated fro 30 mins by competitive solid-phase binding assay; type: protein-complex assay
Outline: (§4)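 Competitive solid-phase binding assay using FN for αvβ3 and α5β1, giving IC50. Mean ± SEM, n=3.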

Integrin alpha-5/beta-1 [9] = molecular target: T3, Integrin alpha-5/beta-1; experiment: Antagonist activity at alpha5beta1 integrin receptor in human K562 cells assessed as reduction in fibronectin-induced cell adhesion pre-incubated for 30 mins; type: cell-based; outline: as §1
Integrin alpha-V/beta-3 [10] = molecular target: T2, Integrin alpha-V/beta-3; experiment: Agonist activity at alphaVbeta3 integrin receptor in human SK-MEL-24 cells assessed as increase in fibronectin-induced cell adhesion at 10 ug/ml added 10 mins after pre-incubation with neutralizing antibody to integrin alphaV-subunit; type: cell-based
Outline: (§5)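 Neutralizing antibody against the αv subunit was added to SK-MEL-24 or Saos-2 cells 10 min before the compounds (10 μg/mL). Adhesion was then measured.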

Integrin alpha-V/beta-3 [11] = molecular target: T2, Integrin alpha-V/beta-3; experiment: Agonist activity at alphaVbeta3 integrin receptor in human Saos-2 cells assessed as increase in fibronectin-induced cell adhesion at 10 ug/ml added 10 mins after pre-incubation with neutralizing antibody to integrin alphaV-subunit; type: cell-based; outline: as §5
Integrin alpha-V/beta-3 [12] = molecular target: T2, Integrin alpha-V/beta-3; experiment: Binding affinity to alphaVbeta3 integrin receptor (unknown origin) incubated fro 30 mins by competitive solid-phase binding assay; type: protein-complex assay; outline: as §4
Integrin alpha-V/beta-3 [13] = molecular target: T2, Integrin alpha-V/beta-3; experiment: Agonist activity at alphaVbeta3 integrin receptor in human SK-MEL-24 cells assessed as increase in fibronectin-induced cell adhesion pre-incubated for 30 mins; type: cell-based; outline: as §1
Integrin alpha-V/beta-3 [14] = molecular target: T2, Integrin alpha-V/beta-3; experiment: Agonist activity at alphaVbeta3 integrin receptor in human Saos-2 cells assessed as increase in cell adhesion to wells coated with compound by passive absorption in absence of fibronectin; type: cell-based; outline: as §2
Integrin alpha-5/beta-1 [15] = molecular target: T3, Integrin alpha-5/beta-1; experiment: Activity at alpha5beta1 integrin receptor in human K562 cells assessed as effect on fibronectin-induced cell adhesion pre-incubated for 30 mins; type: cell-based; outline: as §1
Integrin alpha-4/beta-1 [16] = molecular target: T1, Integrin alpha-4/beta-1; experiment: Agonist activity at alpha4beta1 integrin receptor in human Jurkat E6.1 cells assessed as increase in VCAM1-induced cell adhesion at 10 ug/ml pre-incubated for 30 mins in presence of 10 ug/ml neutralizing antibody to alpha4 integrin subunit; type: cell-based
Integrin alpha-4/beta-1 [17] = molecular target: T1, Integrin alpha-4/beta-1; experiment: Agonist activity at alpha4beta1 integrin receptor in human Jurkat E6.1 cells assessed as increase in VCAM1-induced cell adhesion pre-incubated for 30 mins; type: cell-based; outline: as §1
Integrin alpha-5/beta-1 [18] = molecular target: T3, Integrin alpha-5/beta-1; experiment: Agonist activity at alpha5beta1 integrin receptor in human K562 cells assessed as increase in fibronectin-induced cell adhesion pre-incubated for 30 mins; type: cell-based; outline: as §1
Integrin alpha-4/beta-1 [19] = molecular target: T1, Integrin alpha-4/beta-1; experiment: Agonist activity at alpha4beta1 integrin receptor in human Jurkat E6.1 cells assessed as induction of ERK1/2 phosphorylation incubated for 1 hr by Western blot analysis; type: cell-based
Outline: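 Jurkat cells (α4β1) were treated across a concentration range with VCAM-1 as positive control. ERK1/2 phosphorylation was quantified by band densitometry against vehicle. Mean ± SEM, n=5; Newman-Keuls test after ANOVA.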

Integrin alpha-5/beta-1 [20] = molecular target: T3, Integrin alpha-5/beta-1; experiment: Antagonist activity at alpha5beta1 integrin receptor in human K562 cells assessed as reduction in fibronection-induced ERK1/2 phosphorylation at 1 nM to 100 nM pre-incubated for 1 hr before fibronectin stimulation for 1 hr by Western blot analysis; type: cell-based
Outline: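 K562 cells (α5β1) were treated with compound and stimulated with FN. FN-induced ERK1/2 phosphorylation was quantified by band densitometry against vehicle and FN. Mean ± SEM, n=5; Newman-Keuls test after ANOVA.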

SMILES	Activity (Integrin alpha-4/beta-1 [1]) [µM]	Activity (Integrin alpha-V/beta-3 [2]) [µM]	IC50 (Integrin alpha-4/beta-1 [5]) [µM]	IC50 (Integrin alpha-5/beta-1 [8]) [µM]	IC50 (Integrin alpha-5/beta-1 [9]) [µM]	IC50 (Integrin alpha-V/beta-3 [12]) [µM]	Activity (Integrin alpha-5/beta-1 [15]) [µM]	other results
NCc1ccc(NC(=O)N2C(=O)C[C@H]2C(=O)O)cc1	> 5	> 5	–	–	–	–	–	–
Cc1ccccc1NC(=O)NCC(=O)O	> 5	–	> 1	> 1	3.51	0.0034	–	Activity (Integrin alpha-V/beta-3 [3]): Active; Activity [4]: inactive; EC50 (Integrin alpha-V/beta-3 [6]): 0.299 µM; Activity (Integrin alpha-V/beta-3 [7]): Active; Activity (Integrin alpha-V/beta-3 [10]): inactive; Activity (Integrin alpha-V/beta-3 [11]): inactive; EC50 (Integrin alpha-V/beta-3 [13]): 0.0848 µM; Activity (Integrin alpha-V/beta-3 [14]): Active
Cc1ccccc1NC(=O)N1C(=O)C[C@@H]1C(=O)NCCC(=O)O	> 5	> 5	> 1	0.0119	0.0969	> 1	–	–
Cc1ccccc1NC(=O)N1C(=O)CC1CC(=O)O (stereo not given)	–	> 5	–	–	–	–	> 5	–
Cc1ccccc1NC(=O)N1CCC[C@H]1C(=O)O	–	–	0.0189	0.136	–	> 1	–	Activity (Integrin alpha-4/beta-1 [16]): inactive; EC50 (Integrin alpha-4/beta-1 [17]): 0.01 µM; EC50 (Integrin alpha-5/beta-1 [18]): 0.14 µM; EC50 (Integrin alpha-V/beta-3 [13]): 2.88 µM; Activity (Integrin alpha-4/beta-1 [19]): Dose-dependent effect
O=C(O)/C=C1/CC(=O)N1	–	–	0.294	> 1	–	0.029	> 5	Activity (Integrin alpha-V/beta-3 [3]): Active; Activity [4]: inactive; EC50 (Integrin alpha-V/beta-3 [6]): 0.154 µM; Activity (Integrin alpha-V/beta-3 [7]): Active; Activity (Integrin alpha-V/beta-3 [10]): inactive; Activity (Integrin alpha-V/beta-3 [11]): inactive; EC50 (Integrin alpha-4/beta-1 [17]): 0.255 µM; EC50 (Integrin alpha-V/beta-3 [13]): 0.0756 µM; Activity (Integrin alpha-V/beta-3 [14]): Active
Cc1ccccc1NC(=O)NCCC(=O)O	> 5	–	> 1	> 1	–	0.0095	> 5	Activity (Integrin alpha-V/beta-3 [3]): Active; Activity [4]: inactive; EC50 (Integrin alpha-V/beta-3 [6]): 0.984 µM; Activity (Integrin alpha-V/beta-3 [7]): Active; Activity (Integrin alpha-V/beta-3 [10]): inactive; Activity (Integrin alpha-V/beta-3 [11]): inactive; EC50 (Integrin alpha-V/beta-3 [13]): 0.0299 µM; Activity (Integrin alpha-V/beta-3 [14]): Active
Cc1ccccc1C(=O)N1C(=O)C[C@H]1C(=O)O	> 5	> 5	> 1	0.0593	0.0415	> 1	–	inhibition (Integrin alpha-5/beta-1 [20]): Active
Cc1ccccc1NC(=O)N1C(=O)CC1CC(=O)NCC(=O)O (stereo not given)	> 5	> 5	–	–	–	–	–	–
O=C(O)CNC(=O)CC1CC(=O)N1 (stereo not given)	> 5	> 5	–	–	1.11	–	–	–
O=C(O)CC1CC(=O)N1 (stereo not given)	> 5	–	–	–	–	–	–	–
Cc1ccccc1NC(=O)N1CCC1=O	–	> 5	–	–	–	–	> 5	EC50 (Integrin alpha-4/beta-1 [17]): 0.976 µM
NCc1ccc(NC(=O)N2C(=O)C[C@@H]2C(=O)O)cc1	> 5	> 5	–	–	–	–	> 5	–
Cc1ccccc1NC(=O)N1C(=O)C[C@@H]1C(=O)O	> 5	> 5	–	–	–	–	> 5	–
Cc1ccccc1C(=O)N1C(=O)CC1CC(=O)O (stereo not given)	> 5	> 5	> 1	0.409	0.419	> 1	–	–
